According to ChEMBL document CHEMBL4834419 (J Med Chem, 2021):
pEC50, pIC50: −log10 of the molar value. Converted amounts (≈) assume the structure as drawn. Each block holds one compound with its values, some of them ahead of it. The source made the active and inactive calls. The calls are words filed in the database; no cut-off is given here.

Assays:
HepG2 [1] = assay: Cytotoxicity against human HepG2 cells assessed as reduction in cell viability incubated for 48 hrs by WST-1 assay; details: HepG2, 48 h
[2] = Cmax in po dosed rat; type: ADME, organism-based; parameters: route oral; details: in vivo
[3] = Aqueous solubility of compound in pH 8 phosphate buffer incubated for 1 hr by HPLC analysis; type: physicochemical
Method in brief: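 Solubility was measured with 3 mg compound in 2 mL 0.1 M phosphate buffer, pH 8, shaken 1 h at 37 °C. The mixture was pressed through a Uniprep filter and the dissolved compound in the filtrate quantified by HPLC against an external calibration; three independent experiments.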

[4] = Half life in po dosed rat; type: ADME, organism-based; details: in vivo
[5] = target: T1, Retinoic acid receptor RXR-beta (Homo sapiens) (UniProt P28702); assay: Agonist activity at human RXRbeta transfected in human HEK293T cells co-expressing pFR/pRL-Luc at 30 uM incubated for 14 to 16 hrs by hybrid reporter gene assay; type: cell-based; details: time 14-16 hrs
T1 sequence (whole entry): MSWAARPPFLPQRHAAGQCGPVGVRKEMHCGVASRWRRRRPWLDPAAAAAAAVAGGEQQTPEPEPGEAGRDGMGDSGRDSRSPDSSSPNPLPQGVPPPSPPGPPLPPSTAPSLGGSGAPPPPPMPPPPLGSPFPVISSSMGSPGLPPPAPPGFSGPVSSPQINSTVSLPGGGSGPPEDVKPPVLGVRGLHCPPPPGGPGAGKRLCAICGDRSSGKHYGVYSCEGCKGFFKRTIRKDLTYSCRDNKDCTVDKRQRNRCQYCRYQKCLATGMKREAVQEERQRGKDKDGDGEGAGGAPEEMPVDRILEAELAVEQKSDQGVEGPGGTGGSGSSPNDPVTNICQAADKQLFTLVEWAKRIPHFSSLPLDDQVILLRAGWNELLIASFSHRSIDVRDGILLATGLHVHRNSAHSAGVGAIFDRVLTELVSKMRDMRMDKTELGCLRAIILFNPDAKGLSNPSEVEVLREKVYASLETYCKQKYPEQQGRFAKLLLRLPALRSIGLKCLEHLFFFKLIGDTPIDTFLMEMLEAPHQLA
Method in brief: (§1)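 Gal4 hybrid reporter assay in HEK293T cells, seeded 24 h before transfection (Lipofectamine LTX, Opti-MEM) with pFR-Luc, pRL-SV40 and pFA-CMV plasmid carrying the hinge region and LBD of the human receptor. After 5 h, compound added in 0.1% DMSO, with 0.1% DMSO alone as untreated control. Dual-Glo luciferase read after 14−16 h; firefly/renilla normalized; duplicates, ≥2 independent experiments.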

[6] = target: T2, Retinoic acid receptor RXR-alpha (Homo sapiens) (UniProt P19793); assay: (§2) Agonist activity at human RXRalpha transfected in human HEK293T cells co-expressing pFR/pRL-Luc incubated for 14 to 16 hrs by hybrid reporter gene assay; type: cell-based; details: time 14-16 hrs
T2 sequence (whole entry): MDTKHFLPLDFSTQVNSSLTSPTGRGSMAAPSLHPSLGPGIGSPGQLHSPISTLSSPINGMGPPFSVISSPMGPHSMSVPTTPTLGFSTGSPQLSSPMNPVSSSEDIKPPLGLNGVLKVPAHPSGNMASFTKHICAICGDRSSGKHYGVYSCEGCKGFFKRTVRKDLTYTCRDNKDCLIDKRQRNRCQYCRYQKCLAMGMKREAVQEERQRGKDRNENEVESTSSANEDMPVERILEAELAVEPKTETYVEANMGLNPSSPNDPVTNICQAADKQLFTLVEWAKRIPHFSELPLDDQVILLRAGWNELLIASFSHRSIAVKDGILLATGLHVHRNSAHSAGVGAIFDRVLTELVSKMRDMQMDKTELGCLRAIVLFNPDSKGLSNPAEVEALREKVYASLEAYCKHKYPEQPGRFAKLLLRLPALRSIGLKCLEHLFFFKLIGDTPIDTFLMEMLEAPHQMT

[7] = target: T2, Retinoic acid receptor RXR-alpha (Homo sapiens); assay: Agonist activity at human RXRalpha transfected in human HEK293T cells co-expressing pFR/pRL-Luc at 30 uM incubated for 14 to 16 hrs by hybrid reporter gene assay; type: cell-based; details: time 14-16 hrs; method in brief: as §1
[8] = target: T3, Retinoic acid receptor RXR-gamma (Homo sapiens) (UniProt P48443); assay: Agonist activity at human RXRgamma transfected in human HEK293T cells co-expressing pFR/pRL-Luc at 30 uM incubated for 14 to 16 hrs by hybrid reporter gene assay; type: cell-based; details: time 14-16 hrs; method in brief: as §1
T3 sequence (whole entry): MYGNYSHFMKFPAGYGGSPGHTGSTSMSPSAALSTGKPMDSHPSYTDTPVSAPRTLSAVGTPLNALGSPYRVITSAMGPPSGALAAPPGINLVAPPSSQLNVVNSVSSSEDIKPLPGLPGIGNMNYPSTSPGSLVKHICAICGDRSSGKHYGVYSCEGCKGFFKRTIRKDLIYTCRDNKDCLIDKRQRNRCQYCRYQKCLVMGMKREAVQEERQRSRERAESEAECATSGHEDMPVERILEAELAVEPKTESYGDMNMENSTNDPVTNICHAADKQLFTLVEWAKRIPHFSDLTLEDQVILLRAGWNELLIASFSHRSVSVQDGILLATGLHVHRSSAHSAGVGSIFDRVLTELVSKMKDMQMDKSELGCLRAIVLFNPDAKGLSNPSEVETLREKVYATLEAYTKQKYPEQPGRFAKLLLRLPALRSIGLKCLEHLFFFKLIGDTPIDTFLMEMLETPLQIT

[9] = target: T1, Retinoic acid receptor RXR-beta (Homo sapiens); assay: Agonist activity at human RXRbeta transfected in human HEK293T cells co-expressing pFR/pRL-Luc incubated for 14 to 16 hrs by hybrid reporter gene assay; type: cell-based; details: time 14-16 hrs
HepG2 [10] = assay: Cytotoxicity against human HepG2 cells assessed as reduction in cell viability up to 100 uM incubated for 48 hrs by WST-1 assay; type: cell-based; details: hepg2, 48 h
Method in brief: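 HepG2 cells were seeded at 3 × 10⁴/well and grown 24 h. Medium was then switched to DMEM with 1% FCS containing compound in 0.1% DMSO; 0.1% DMSO alone was the negative control. After 48 h, WST-1 was added and absorbance read at 450/620 nm after 45 min. Four experiments in duplicate.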

[11] = target: T4, Retinoic acid receptor RXR-gamma (Homo sapiens, UniProt P48443); assay: Agonist activity at human RXRgamma transfected in human HEK293T cells co-expressing pFR/pRL-Luc incubated for 14 to 16 hrs by hybrid reporter gene assay; type: cell-based
T4 sequence (P48443 whole entry): T3 sequence (whole entry)

[12] = target: T5, Nuclear receptor subfamily 1 group I member 3 (Homo sapiens, UniProt Q14994); assay: Agonist activity against human CAR in human HEK293T cells co-expressing pFR/pRL-Luc assessed as receptor activation at 10 uM incubated for 14 to 16 hrs by hybrid reporter gene assay relative to bexarotene; type: cell-based; details: time 14-16 hrs; method in brief: as §1
T5 sequence (Q14994 whole entry): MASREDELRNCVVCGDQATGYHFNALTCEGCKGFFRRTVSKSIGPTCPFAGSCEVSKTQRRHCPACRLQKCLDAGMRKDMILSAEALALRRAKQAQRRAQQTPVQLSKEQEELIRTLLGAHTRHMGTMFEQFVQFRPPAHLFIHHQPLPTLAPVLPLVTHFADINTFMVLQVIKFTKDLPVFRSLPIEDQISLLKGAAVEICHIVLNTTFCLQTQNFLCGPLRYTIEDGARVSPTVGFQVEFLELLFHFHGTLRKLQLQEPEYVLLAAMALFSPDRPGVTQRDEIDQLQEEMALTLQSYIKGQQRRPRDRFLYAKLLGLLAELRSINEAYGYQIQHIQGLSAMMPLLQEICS

[13] = Metabolic stability in Sprague-Dawley rat liver microsomes assessed as compound degradation at 10 uM incubated for 60 min by HPLC analysis; type: ADME; details: 1 h
Method in brief: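 Compound at 10 μM final in 0.1 M phosphate, pH 7.4, was preincubated 5 min at 37 °C with an NADPH-regenerating system. Sprague-Dawley rat liver microsomes were then added. Reactions were stopped with ice-cold methanol at 0, 15, 30 and 60 min and remaining compound quantified by HPLC against an external calibration. Controls: no NADPH, heat-inactivated microsomes. Three independent experiments.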

[14] = target: T6, Retinoic acid receptor RXR-alpha (Homo sapiens, UniProt P19793); assay: as §2; type: cell-based
T6 sequence (P19793 whole entry): T2 sequence (whole entry)

[15] = Plasma concentration in mouse at 10 mg/kg, po measure after 3 hrs; type: ADME, organism-based
Method in brief: (§3)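 Mice, n = 3, received a single oral dose of 10 mg/kg in water with 1% hydroxypropyl methylcellulose/Tween 80 (99:1). Tail-vein blood was drawn at 30 and 60 min and tissue collected at 3 h. Compound was quantified by LC−MS and PK derived by noncompartmental analysis.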

[16] = Cmax in mouse at 10 mg/kg, po; type: ADME, organism-based; parameters: route oral, dose 10 mg/kg; details: in vivo; method in brief: as §3
[17] = Half life in mouse at 10 mg/kg, po; type: ADME, organism-based; details: in vivo; method in brief: as §3

Cmax [2]: 600 ng/mL
solubility ([3]; buffer, pH 8, 1 h): 0.3 µg/mL (≈ 0.861 µM)
half-life [4]: 1.2 h
Structure (SMILES): C=C(c1ccc(C(=O)O)cc1)c1cc2c(cc1C)C(C)(C)CCC2(C)C [BEXAROTENE]
pIC50 (HepG2 [1]): 4.70

Activity [5]: inactive
Activity [6]: inactive
Activity [7]: inactive
Activity [8]: inactive
Activity [9]: inactive
Structure (SMILES): CN(C)c1cccc(-c2oc(CCC(=O)O)nc2-c2ccccc2)c1

pEC50 [11]: 5.82
Activity [12]: 15%
Stabilty [13]: Stable
pEC50 [14]: 6.52
concentration at 3 h [15]: 35000 ng/mL
Structure (SMILES): O=C(O)CCc1cc(-c2cc(Cl)cc(Cl)c2)n(-c2ccc(Cl)cc2)n1
Activity (HepG2 [10]): Non-Toxic

Cmax [16]: 33000 ng/mL
pEC50 [11]: 7.30
Activity [12]: 4%
Stabilty [13]: Stable
pEC50 [14]: 7.30
solubility at 1 h ([3]; phosphate buffer, pH 8): 146 µg/mL (≈ 340 µM)
half-life [17]: > 3 h
Structure (SMILES): O=C(O)CCc1nc(-c2ccccc2)c(-c2cc(C(F)(F)F)cc(C(F)(F)F)c2)o1
Activity (HepG2 [10]): Non-Toxic
